Legend:
Type in all cases: functional
OVCAR-4 = experiment: Growth inhibition of human OVCAR4 cells assessed as cell viability at 1 uM incubated for 48 hrs by sulforhodamine B assay; conditions: OVCAR-4, 48 h, read-out: Activity
SK-MEL-28 = experiment: Growth inhibition of human SK-MEL-28 cells assessed as cell viability at 100 uM incubated for 48 hrs by sulforhodamine B assay; conditions: SK-MEL-28, 48 h, read-out: Activity
MDA-MB-435 = experiment: Growth inhibition of human MDA-MB-435 cells assessed as cell viability at 1 uM incubated for 48 hrs by sulforhodamine B assay; conditions: MDA-MB-435, 48 h, read-out: Activity
SK-MEL-2 = experiment: Growth inhibition of human SK-MEL-2 cells assessed as cell viability at 0.001 uM incubated for 48 hrs by sulforhodamine B assay relative to control; conditions: SK-MEL-2, 48 h, read-out: Activity
IGROV-1 = experiment: Growth inhibition of human IGROV1 cells assessed as cell viability at 0.001 uM incubated for 48 hrs by sulforhodamine B assay relative to control; conditions: IGROV-1, 48 h, read-out: Activity
SK-OV-3 = experiment: Growth inhibition of human SKOV3 cells assessed as cell viability at 100 uM incubated for 48 hrs by sulforhodamine B assay; conditions: SK-OV-3, 48 h, read-out: Activity
OVCAR-5 = experiment: Growth inhibition of human OVCAR5 cells incubated for 48 hrs by sulforhodamine B assay; conditions: OVCAR-5, 48 h
Outline: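 NCI-60 five-dose SRB assay. Cells were exposed for 48 h to tenfold dilutions of 0.01, 0.1, 1, 10 and 100 µM, in RPMI 1640 with 5% FBS. Plates fixed with TCA at the time of drug addition served as the time-zero reference. GI50 is the concentration giving a 50% reduction in net growth. TGI is total growth inhibition. LC50 is a net 50% loss of the initial cells.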

SR = experiment: Growth inhibition of human SR cells assessed as cell viability at 0.1 uM incubated for 48 hrs by sulforhodamine B assay; conditions: read-out: Activity
CAKI-1 = experiment: Growth inhibition of human Caki1 cells incubated for 48 hrs by sulforhodamine B assay; conditions: CAKI-1, 48 h
Outline: (§1)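 NCI-60 five-dose mode: five tenfold dilutions (0.01, 0.1, 1, 10, 100 µM) are applied for 48 h to cells in RPMI 1640 with 5% FBS at 37 °C. Endpoint is TCA fixation with sulforhodamine B read at 515 nm. % growth comes from the 0 h and control absorbances. GI50 is the concentration giving a 50% reduction in net cell growth.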

HL-60(TB) = experiment: Growth inhibition of human HL-60(TB) cells incubated for 48 hrs by sulforhodamine B assay; conditions: HL-60, 48 h
Outline: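 NCI-60 five-dose assay, SRB end-point, same culture conditions. Compound is tested at tenfold dilutions of 0.01, 0.1, 1, 10 and 100 µM for 48 h at 37 °C, with DMSO/PBS vehicle controls. Percentage growth at each concentration is taken against untreated cells and a time-zero plate. GI50 is 50% net growth decrease, TGI is total growth inhibition, and LC50 is 50% loss of initial cells.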

EKVX [1] = experiment: Growth inhibition of human EKVX cells assessed as cell viability at 1 uM incubated for 48 hrs by sulforhodamine B assay; conditions: read-out: Activity
ACHN = experiment: Growth inhibition of human ACHN cells assessed as cell viability at 100 uM incubated for 48 hrs by sulforhodamine B assay; conditions: read-out: Activity; outline: as §1
MOLT-4 = experiment: Growth inhibition of human MOLT4 cells assessed as cell viability at 100 uM incubated for 48 hrs by sulforhodamine B assay; conditions: MOLT-4, 48 h, read-out: Activity
RXF 393 [2] = experiment: Growth inhibition of human RXF393 cells assessed as cell viability at 100 uM incubated for 48 hrs by sulforhodamine B assay; conditions: RXF 393, 48 h, read-out: Activity
SK-MEL-5 = experiment: Growth inhibition of human SK-MEL-5 cells assessed as cell viability at 0.1 uM incubated for 48 hrs by sulforhodamine B assay; conditions: SK-MEL-5, 48 h, read-out: Activity
MDA-MB-231 = experiment: Growth inhibition of human MDA-MB-231 cells assessed as cell viability at 1 uM incubated for 48 hrs by sulforhodamine B assay; conditions: MDA-MB-231, 48 h, read-out: Activity
HCT-116 = experiment: Growth inhibition of human HCT116 cells assessed as cell viability at 1 uM incubated for 48 hrs by sulforhodamine B assay; conditions: HCT-116, 48 h, read-out: Activity
A549 = experiment: Growth inhibition of human A549/ATCC cells incubated for 48 hrs by sulforhodamine B assay; conditions: A549, 48 h; outline: as §1
KM12 = experiment: Growth inhibition of human KM12 cells incubated for 48 hrs by sulforhodamine B assay; conditions: KM12, 48 h
Outline: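 NCI-60 five-dose SRB assay in RPMI 1640 with 5% FBS, 37 °C, 5% CO2. Compound given at five tenfold dilutions, 0.01–100 µM, for 48 h. Adherent cells fixed with TCA, suspension cells with 16% final TCA. Bound SRB read at 515 nm and growth calculated against time-zero and untreated controls. GI50 taken from dose–response curves as the concentration giving a 50% decrease in net cell growth.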

RXF 393 [3] = experiment: Growth inhibition of human RXF393 cells assessed as cell viability at 0.001 uM incubated for 48 hrs by sulforhodamine B assay relative to control; conditions: RXF 393, 48 h, read-out: Activity
SNB-75 = experiment: Induction of apoptosis in human SNB75 cells assessed as necrosis at 2 uM incubated for 24 hrs by annexin V FITC and propidium iodide based flow cytometry (reference value: 0.44 %)
EKVX [4] = experiment: Growth inhibition of human EKVX cells incubated for 48 hrs by sulforhodamine B assay; outline: as §1
SNB-19 = experiment: Growth inhibition of human SNB19 cells assessed as cell viability at 100 uM incubated for 48 hrs by sulforhodamine B assay; conditions: SNB-19, 48 h, read-out: Activity
[5] = read-out: LC50 (the source's name)
[6] = read-out: pLC50 (the source's name) (converted)

Compound: CC1=C(C(=O)OCc2ccccc2)C(c2ccc3c(c2)OCO3)n2c(nc3ccccc32)N1 (racemic)
- viability at 1 µM (OVCAR-4): 61%
- viability at 100 µM (SK-MEL-28): 60%
- viability at 1 µM (MDA-MB-435): -39%
- viability at 0.001 µM (SK-MEL-2): 97%
- viability at 0.001 µM (IGROV-1): 92%
- viability at 100 µM (SK-OV-3): 42%
- GI50 (OVCAR-5; read-out: GI50): > 100 µM
- CC50 (OVCAR-5; [5]): > 100 µM
- TGI (OVCAR-5; read-out: TGI): > 100 µM
- GI50 (OVCAR-5; read-out: pGI50 (converted)): > 100 µM
- CC50 (OVCAR-5; [6]): > 100 µM
- TGI (OVCAR-5; read-out: pTGI): > 100 µM
- viability at 0.1 µM (SR): 75%
- GI50 (CAKI-1; read-out: GI50): 0.28 µM
- CC50 (CAKI-1; [5]): > 100 µM
- TGI (CAKI-1; read-out: TGI): > 100 µM
- GI50 (CAKI-1; read-out: pGI50 (converted)): 0.282 µM
- CC50 (CAKI-1; [6]): > 100 µM
- TGI (CAKI-1; read-out: pTGI): > 100 µM
- GI50 (HL-60(TB); read-out: GI50): 0.34 µM
- CC50 (HL-60(TB); [5]): > 100 µM
- TGI (HL-60(TB); read-out: TGI): > 100 µM
- GI50 (HL-60(TB); read-out: pGI50 (converted)): 0.339 µM
- CC50 (HL-60(TB); [6]): > 100 µM
- TGI (HL-60(TB); read-out: pTGI): > 100 µM
- viability at 1 µM (EKVX [1]): 41%
- viability at 100 µM (ACHN): 35%
- viability at 100 µM (MOLT-4): 33%
- viability at 100 µM (RXF 393 [2]): 15%
- viability at 0.1 µM (SK-MEL-5): 98%
- viability at 1 µM (MDA-MB-231): 56%
- viability at 1 µM (HCT-116): 26%
- GI50 (A549; read-out: GI50): 0.68 µM
- CC50 (A549; [5]): > 100 µM
- TGI (A549; read-out: TGI): > 100 µM
- GI50 (A549; read-out: pGI50 (converted)): 0.676 µM
- CC50 (A549; [6]): > 100 µM
- TGI (A549; read-out: pTGI): > 100 µM
- GI50 (KM12; read-out: GI50): 0.34 µM
- LC50 (KM12; read-out: LC50): > 100 µM
- TGI (KM12; read-out: TGI): > 100 µM
- GI50 (KM12; read-out: pGI50 (converted)): 0.339 µM
- LC50 (KM12; read-out: pLC50 (converted)): > 100 µM
- TGI (KM12; read-out: pTGI): > 100 µM
- viability at 0.001 µM (RXF 393 [3]): 92%
- Activity (SNB-75): 2.05%
- GI50 (EKVX [4]; read-out: GI50): 0.69 µM
- LC50 (EKVX [4]; read-out: LC50): > 100 µM
- TGI (EKVX [4]; read-out: TGI): > 100 µM
- GI50 (EKVX [4]; read-out: pGI50 (converted)): 0.692 µM
- LC50 (EKVX [4]; read-out: pLC50 (converted)): > 100 µM
- TGI (EKVX [4]; read-out: pTGI): > 100 µM
- viability at 100 µM (SNB-19): 28%
